Reference: PubChem BioAssay
Values without a mark were called inactive. Active and inactive are the calls of the source.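 How the source made its calls, unless noted: active means viability increase at or above a cutoff of the median across tested compounds plus 3 SD (cut at about 8.5% in these data, passing the limit was not always enough); inconclusive means some gains above the cutoff, reason not given; inactive means the rest.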

experiment: Restrictive medium S. cerevisiae growth inhibition, OD615, pilot screen of yeast lifespan reduction project, restrictive growth control (AID 706;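 active means growth inhibition above a set limit, 3 SD over mean compound inhibition, in both replicates, cut at about 43% in these data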;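 further: modified DeaD lifespan yeast strain shifted to restrictive glucose medium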); conditions: OD615, 48 h, at 10 µM, hits give high values
Outline: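 Assay system – genetically modified Saccharomyces cerevisiae, DeaD replicative lifespan assay strain · Medium – CSMM-D glucose medium · Doses – 10 µM compound, 0.25% DMSO · Times – 4 h pre-incubation, 48 h exposure at 30 °C · Signal – optical density at 615 nm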

Going from `Cn1cc(SCC(=O)N2CCN(c3ccccc3)CC2)c2ccccc21` to `c1ccc2c(c1)CCN(c1nc3ccccc3n3cnnc13)C2`, the growth inhibition falls from 11.5% to 10.2%.

First: COc1ccc(C(=O)Nc2ccc(Cl)cc2C(=O)NCc2ccco2)cc1OC
Second: COc1ccc(C2C(C(=O)Nc3cccnc3)=C(C)Nc3nc(-c4ccco4)nn32)cc1 (stereo not drawn)
The growth inhibition of the first is higher: -8.55% for the first, -9.13% for the second.

Compared with `Cc1cccc(N=C(N2CCOCC2)P(=O)(N2CCOCC2)N2CCOCC2)c1`, `Cc1ccc(C)c(SCC(=O)OCC(=O)Nc2ccc(S(=O)(=O)N3CCOCC3)cc2)c1` is higher in growth inhibition: -23.4% for the first, -17.7% for the second.

Going from `COc1cccc(-n2c(Cc3cc(=O)[nH]c(=O)[nH]3)nnc2SCC(=O)Nc2ccccc2)c1` to `COc1cccc(N2CCN(c3ncnc4c3cnn4-c3ccc(C)cc3C)CC2)c1`, the growth inhibition rises from -2.63% to 3.35%.

First: CC(C)n1c(NCc2cc(Cl)ccc2O)nc2ccccc21
Second: Cc1ccc(CCNC(=O)CS(=O)Cc2nc(-c3cccc(C)c3)oc2C)cc1 (stereo not drawn)
The growth inhibition of the first is lower: -7.78% for the first, 2.34% for the second.

Going from `CC1CCN(S(=O)(=O)c2ccc(NC(=O)c3cccs3)cc2)CC1` to `CC(NS(=O)(=O)c1ccc(Br)cc1)C(c1cccs1)N1CCN(C)CC1` (stereo not drawn), the growth inhibition falls from 5.38% to 3.13%.

First: CCCCOc1ccc(C2(C)CC(=O)NC2=O)cc1 (stereo not drawn)
Second: CCOC(=O)C1Cn2c(nc3c(c2=O)C(C)(CC)Cc2ccccc2-3)S1 (stereo not drawn)
The growth inhibition of the first is higher: 10.9% for the first, 5.55% for the second.

First: CN(CCNC(=O)C1CC(=O)N(C2CCCC2)C1)Cc1ccccc1 (stereo not drawn)
Second: O=C(NCCCN1CCCC1=O)c1ccccc1NS(=O)(=O)c1ccc(F)cc1
The growth inhibition of the first is higher: 0.485% for the first, -22% for the second.

Compared with `CCOC(=O)c1sc2nc3n(c(=O)c2c1C)CCCCC3`, `COCCCNC(=O)Cn1ncc2ccsc2c1=O` is lower in growth inhibition: 5.75% for the first, 3.33% for the second.

Compared with `CS(=O)(=O)N(CC(=O)NCc1ccco1)c1ccc(Cl)c(C(F)(F)F)c1`, `COc1ccc(-n2cnnc2)cc1` is higher in growth inhibition: -22.3% for the first, -0.83% for the second.

Compared with `COc1ccc(N2CSC3=C(C#N)C(c4ccc(OC)c(OC)c4)CC(=O)N3C2)c(OC)c1` (stereo not drawn), `O=C(Nn1nnnc1Nc1ccccc1)C12CC3CC(CC(C3)C1)C2` is lower in growth inhibition: 22.1% for the first, -2.85% for the second.

For `COc1ccc(OCc2nnc3n2N=C(c2ccc(OC)cc2)CS3)cc1`, the growth inhibition was 57.4% (active).

experiment: viability gain of MRP-1-high H69AR cells under doxorubicin, pilot screen, MRP-1 activator project, CellTiter-Glo, duplicate (AID 807); conditions: H69AR viability with doxorubicin, CellTiter-Glo luminescence; at 10 µM; hits give high values;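 further: compound pretreatment 18-22 h then 72 h combined with doxorubicin; 0% = doxorubicin alone and 100% = vehicle without doxorubicin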

First: O=C(CSc1ccccn1)c1ccc(F)cc1
Second: Cc1cccn2cc(-c3ccc(F)cc3)nc12
The viability increase of the first is higher: -0.02% for the first, -4.81% for the second.

Compared with `O=C(CCn1c(=O)oc2ccccc21)NCc1ccc2c(c1)OCO2`, `COc1ccc(CCNC(=O)CCn2c(=O)oc3ccccc32)cc1OC` is higher in viability increase: -2.85% for the first, -0.1% for the second.

Compared with `COc1ccc(-n2c(=O)c3ccccc3n(CC(=O)NC3CCCC3)c2=O)c(OC)c1`, `COc1cccc(-n2c(Cc3cc(=O)[nH]c(=O)[nH]3)nnc2SCC(=O)Nc2ccccc2)c1` is higher in viability increase: -0.98% for the first, -0.3% for the second.

Compared with `O=C(Nc1ccc(F)cc1)C1CCCN(S(=O)(=O)c2cccc3cccnc23)C1` (stereo not drawn), `CC1CCN(S(=O)(=O)c2ccc(NC(=O)c3cccs3)cc2)CC1` is lower in viability increase: -0.85% for the first, -5.18% for the second.

First: O=C(CCS(=O)(=O)c1cccc2nonc12)NCCc1ccccc1Cl
Second: Cc1ccc(CCNC(=O)CS(=O)Cc2nc(-c3cccc(C)c3)oc2C)cc1 (stereo not drawn)
The viability increase of the first is lower: -5.15% for the first, 2.47% for the second.

First: Cc1ccc(S(=O)(=O)N(CC(=O)N2CCCC2)C2CCCCC2)cc1
Second: O=C(COc1ccc(S(=O)(=O)NC2CCCCC2)cc1)Nc1ccc2c(c1)OCCO2
The viability increase of the first is higher: -1.79% for the first, -2.05% for the second.

First: Cc1ccc(N2C(=O)C(Cl)=C(NCCO)C2=O)c(C)c1
Second: Cc1ccc(C)c(SCC(=O)OCC(=O)Nc2ccc(S(=O)(=O)N3CCOCC3)cc2)c1
The viability increase of the first is lower: -2.47% for the first, -1.73% for the second.

Going from `CSc1nc2ccc(NS(=O)(=O)c3ccc4c(c3)OCCO4)cc2s1` to `Cc1cc(Nc2ccc3c(c2)OCCO3)n2nc(C)nc2n1`, the viability increase falls from 0.31% to -2.09%.

Going from `COc1ccc(OC)c2c1sc(=NC(=O)CN1C(=O)CCC1=O)n2C` to `COc1ccc(N2CSC3=C(C#N)C(c4ccc(OC)c(OC)c4)CC(=O)N3C2)c(OC)c1` (stereo not drawn), the viability increase falls from -1.92% to -4.13%.

Compared with `Cc1occc1C(=O)Nc1nnc(-c2ccncc2)s1`, `COc1ccc(C(=O)Nc2ccc(Cl)cc2C(=O)NCc2ccco2)cc1OC` is lower in viability increase: -0.28% for the first, -4.93% for the second.

Compared with `Cc1nnc(SCC(=O)Nc2ccc3c(c2)OCO3)o1`, `O=C(CSC1=NS(=O)(=O)c2ccccc21)Nc1ccccc1` is higher in viability increase: -5.27% for the first, -2.73% for the second.

Compared with `CCOC(=O)Cc1csc(NC(=O)COc2ccc(N(C)S(=O)(=O)c3cccs3)cc2)n1`, `CCCCOc1ccc(C2(C)CC(=O)NC2=O)cc1` (stereo not drawn) is higher in viability increase: -1.76% for the first, -1.56% for the second.

Going from `Cn1cc(SCC(=O)N2CCN(c3ccccc3)CC2)c2ccccc21` to `c1ccc2c(c1)CCN(c1nc3ccccc3n3cnnc13)C2`, the viability increase falls from -4.68% to -8.63%.

First: Cc1cccc(N=C(N2CCOCC2)P(=O)(N2CCOCC2)N2CCOCC2)c1
Second: COc1cccc(N2CCN(c3ncnc4c3cnn4-c3ccc(C)cc3C)CC2)c1
The viability increase of the first is higher: -0.69% for the first, -8.59% for the second.

Going from `CC(C)n1c(NCc2cc(Cl)ccc2O)nc2ccccc21` to `COc1ccc(C2C(C(=O)Nc3cccnc3)=C(C)Nc3nc(-c4ccco4)nn32)cc1` (stereo not drawn), the viability increase falls from -0.71% to -1.69%.

First: CN(CCNC(=O)C1CC(=O)N(C2CCCC2)C1)Cc1ccccc1 (stereo not drawn)
Second: O=C(NCCCN1CCCC1=O)c1ccccc1NS(=O)(=O)c1ccc(F)cc1
The viability increase of the first is higher: -0.98% for the first, -2.44% for the second.

Going from `CCOC(=O)c1sc2nc3n(c(=O)c2c1C)CCCCC3` to `CCOC(=O)C1Cn2c(nc3c(c2=O)C(C)(CC)Cc2ccccc2-3)S1` (stereo not drawn), the viability increase falls from 6.25% to -2.18%.

Compared with `CS(=O)(=O)N(CC(=O)NCc1ccco1)c1ccc(Cl)c(C(F)(F)F)c1`, `CC(NS(=O)(=O)c1ccc(Br)cc1)C(c1cccs1)N1CCN(C)CC1` (stereo not drawn) is higher in viability increase: -3.58% for the first, -2.85% for the second.

Going from `COc1ccc(-n2cnnc2)cc1` to `COc1ccc(OCc2nnc3n2N=C(c2ccc(OC)cc2)CS3)cc1`, the viability increase rises from -2.88% to -2.84%.

Compared with `O=C(Nn1nnnc1Nc1ccccc1)C12CC3CC(CC(C3)C1)C2`, `COCCCNC(=O)Cn1ncc2ccsc2c1=O` is higher in viability increase: -5.83% for the first, 1.3% for the second.
